According to ChEMBL document CHEMBL3862000, “Tetrahydroindazole derivatives as potent and peripherally selective cannabinoid-1 (CB1) receptor inverse agonists” (Bioorg Med Chem Lett, 2016):

Tests used:
[1] = target: Cannabinoid receptor 1 (Homo sapiens, UniProt P21554); assay: Inverse agonist activity at human cannabinoid receptor 1 expressed in HEK293 cells assessed as increase in forskolin-induced cAMP production preincubated with cells followed by forskolin stimulation measured after 30 mins in presence of D2-labeled cAMP and Eu3+-TBP-NHS cryptate by HTRF assay; assay type: functional, cell-based
[2] = target: Cannabinoid receptor 2 (Homo sapiens, UniProt P34972); assay: Inverse agonist activity at human cannabinoid receptor 2 expressed in HEK293 cells assessed as increase in forskolin-induced cAMP production preincubated with cells followed by forskolin stimulation measured after 30 mins in presence of D2-labeled cAMP and Eu3+-TBP-NHS cryptate by HTRF assay; assay type: functional, cell-based
[3] = Drug uptake in C57bl/6j mouse plasma at 20 mg/kg, po measured at 4 hr post dose by LC/MS analysis; assay type: ADME, organism-based
Outline: (§1)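 Male C57bl/6j mice given a single oral dose of 20 mg/kg. Plasma drawn by retro-orbital bleed at 1 h and 4 h. Whole brain minus cerebellum taken at 4 h, wet-weighed, frozen, then homogenized in saline. Compound levels in plasma and brain measured by LC/MS (LOQ 5 ng/ml). Brain/plasma ratio taken from the two concentrations.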

[4] = Drug uptake in C57bl/6j mouse brain without cerebellum at 20 mg/kg, po measured at 4 hr post dose by LC/MS analysis; assay type: ADME, organism-based; conditions: in vivo; outline: as §1
[5] = Ratio of drug level in C57bl/6j mouse brain to plasma at 20 mg/kg, po; assay type: ADME, organism-based; conditions: read-out: BPR
Outline: (§2)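 Male mice dosed orally. Plasma taken by retro-orbital bleed at 1 h and 2 h or 1 h and 4 h. Whole brain minus cerebellum removed at 2 h or 4 h, weighed wet, frozen, then homogenized in saline. Compound measured by LC/MS; LOQ 5 ng/ml. B/P ratio is brain over plasma concentration.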

[6] = Drug uptake in C57bl/6j mouse plasma at 20 mg/kg, po measured at 2 hrs post dose by LC/MS analysis; assay type: ADME, organism-based; outline: as §2
[7] = Drug uptake in C57bl/6j mouse brain without cerebellum at 20 mg/kg, po measured at 2 hrs post dose by LC/MS analysis; assay type: ADME, organism-based; conditions: for Drug uptake: in vivo, 2 h; outline: as §2
[8] = test system: Mus musculus; assay: Antiobesity activity in diet-induced obese mouse model assessed as fasting plasma glucose AUC (0 to 120 mins) at 30 mg/kg, po qd for 3 weeks measured on day 19 post glucose challenge by OGTT (reference value: 29890.50 +/- 2516.45 mg/dL.min); assay type: functional, organism-based; parameters: dose 30 mg/kg, time < 2 hr
[9] = Drug uptake in diet-induced obese mouse plasma at 30 mg/kg, po qd for 3 weeks measured 2 hrs post last dose on day 23; assay type: ADME, organism-based
Outline: (§3)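 Dosing ran daily, oral, in 10% PEG400 + 10% solutol at 5 mL/kg, […], run alongside the efficacy study. Plasma and brain compound levels measured 2 h after the last dose; B/P ratio is brain over plasma concentration.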

[10] = Drug uptake in diet-induced obese mouse brain at 30 mg/kg, po qd for 3 weeks measured 2 hrs post last dose on day 23; assay type: ADME, organism-based; conditions: in vivo; outline: as §3
[11] = Ratio of drug level in diet-induced obese mouse brain to plasma at 30 mg/kg, po qd for 3 weeks measured 2 hrs post last dose on day 23; assay type: ADME, organism-based; conditions: read-out: BPR; outline: as §3
[12] = test system: Mus musculus; assay: Toxicity in diet-induced obese mouse model assessed as effect on food intake at 30 mg/kg, po qd for 3 weeks measured on day 19 up to 120 mins post glucose challenge; assay type: organism-based; conditions: in vivo
[13] = test system: Mus musculus; assay: Toxicity in diet-induced obese mouse model assessed as effect on body weight at 30 mg/kg, po qd for 3 weeks measured on day 19 up to 120 mins post glucose challenge; assay type: organism-based; conditions: in vivo
[14] = test system: Rattus norvegicus; assay: Toxicity in Sprague-Dawley rat assessed as CNS-mediated behavior at 30 mg/kg, po by measuring stereotypic activity after 15 mins measured up to 2 hrs; assay type: organism-based; conditions: in vivo
Outline: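 Rats given vehicle (10% PEG400 and 10% solutol) or compound orally. Stereotypic activity recorded automatically from 15 min post-dose for a total of 2 h.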

Sequence of Cannabinoid receptor 1 (P21554 whole entry): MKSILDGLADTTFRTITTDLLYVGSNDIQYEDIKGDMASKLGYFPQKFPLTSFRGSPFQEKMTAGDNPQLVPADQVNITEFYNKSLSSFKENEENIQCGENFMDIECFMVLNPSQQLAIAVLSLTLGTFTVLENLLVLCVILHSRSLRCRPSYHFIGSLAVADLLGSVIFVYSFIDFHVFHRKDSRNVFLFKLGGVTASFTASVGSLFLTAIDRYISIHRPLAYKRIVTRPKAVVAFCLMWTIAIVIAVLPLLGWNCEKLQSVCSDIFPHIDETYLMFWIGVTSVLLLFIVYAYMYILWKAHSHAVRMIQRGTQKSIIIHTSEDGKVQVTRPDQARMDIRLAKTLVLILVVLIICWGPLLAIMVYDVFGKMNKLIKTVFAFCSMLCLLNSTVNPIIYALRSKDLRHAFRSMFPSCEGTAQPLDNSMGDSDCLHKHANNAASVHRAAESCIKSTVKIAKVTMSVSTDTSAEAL
Sequence of Cannabinoid receptor 2 (P34972 whole entry): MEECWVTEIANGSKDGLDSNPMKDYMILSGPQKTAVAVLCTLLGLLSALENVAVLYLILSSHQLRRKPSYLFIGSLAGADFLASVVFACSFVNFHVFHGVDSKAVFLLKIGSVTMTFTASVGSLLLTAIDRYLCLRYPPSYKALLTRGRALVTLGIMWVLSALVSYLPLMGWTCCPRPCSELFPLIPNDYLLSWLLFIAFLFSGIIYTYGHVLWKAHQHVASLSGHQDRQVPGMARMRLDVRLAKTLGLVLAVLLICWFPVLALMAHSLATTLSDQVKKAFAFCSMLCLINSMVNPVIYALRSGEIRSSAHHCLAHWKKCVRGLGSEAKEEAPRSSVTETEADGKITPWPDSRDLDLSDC

Row | EC50 [1] [nM] | EC50 [2] [nM] | Kp [5] | concentration at 2 h [6] [nM] | Drug uptake [7] [nmol/g] | concentration at 2 h [9] [nM] | Drug uptake [10] [nmol/g] | Kp at 2 h [11] | SMILES | concentration at 4 h [3] [nM] | Drug uptake [4] [nmol/g] | AUC [8] [ng·h/mL] | Activity [12] | Activity [13] | Activity [14] | concentration at 2 h ([7]; C57BL/6J, brain without cerebellum, read-out: Drug uptake) [ng/mL]
1 | 18 | > 10000 | 0.11 | – | – | – | – | – | C[C@@H](NC(=O)c1nn(-c2ccc(C(F)(F)F)cc2Cl)c2c1CCC/C2=C\c1ccc(Cl)s1)c1ccccn1 | 460 | 0.051 | – | – | – | – | –
2 | 35 | 2000 | 0.05 | 1620 | 0.07 | 6620 | 0.25 | 0.037 | C[C@@H](NC(=O)c1nn(-c2ccc(Cl)c(Cl)c2)c2c1CCCC/C2=C\c1ccc(F)cc1)c1ccccn1 | – | – | 3.67e+06 | Non-Toxic | Non-Toxic | Non-Toxic | –
3 | 4 | > 10000 | 0.92 | 1560 | 1.39 | – | – | – | C[C@@H](NC(=O)c1nn(-c2ccc(Cl)cc2Cl)c2c1CCC/C2=C\c1ccc(F)cc1)c1ccccn1 | – | – | – | – | – | – | –
4 | 28 | > 10000 | 0.03 | 2030 | 0.05 | – | – | – | O=C(NC1CCN(c2ccccn2)CC1)c1nn(-c2ccc(Cl)cc2Cl)c2c1CCCC/C2=C\c1ccc(F)cc1 | – | – | – | – | – | – | –
5 | 28 | > 10000 | 0.41 | 2470 | 1.02 | – | – | – | C[C@@H](NC(=O)c1nn(-c2ccc(Cl)cc2)c2c1CCCC/C2=C\c1ccc(F)cc1)c1ccccn1 | – | – | – | – | – | – | –
6 | 127 | > 10000 | 0.26 | 3720 | 0.97 | – | – | – | C[C@@H](NC(=O)c1nn(-c2ccc(Cl)cc2)c2c1CCC/C2=C\c1ccc(Cl)cc1)c1ccccn1 | – | – | – | – | – | – | –
7 | 35 | 3820 | 0.08 | 2960 | 0.24 | – | – | – | C[C@@H](NC(=O)c1nn(-c2ccc(Cl)cc2Cl)c2c1CCC/C2=C\c1ccc(Cl)s1)c1ccccn1 | – | – | – | – | – | – | –
8 | 12 | > 11000 | 0.02 | 1520 | 0.035 | – | – | – | O=C(NC1CCN(c2ccccn2)CC1)c1nn(-c2ccc(Cl)cc2Cl)c2c1CCC/C2=C\c1ccc(F)cc1 | – | – | – | – | – | – | –
9 | 7 | 743 | 0.16 | 830 | 0.13 | – | – | – | C[C@@H](NC(=O)c1nn(-c2ccc(Cl)cc2Cl)c2c1CCCC/C2=C\c1ccc(Cl)cc1)c1ccccn1 | – | – | – | – | – | – | –
10 | 56 | > 10000 | 0.01 | 4760 | 0.05 | – | – | – | C[C@@H](NC(=O)c1nn(-c2ccc(Cl)c(Cl)c2)c2c1CCCC/C2=C\c1ccc(C(F)(F)F)cc1)c1ccccn1 | – | – | – | – | – | – | –
11 | 7 | 1610 | 0.82 | – | – | – | – | – | O=C(NC1(c2ccccn2)CC1)c1nn(-c2ccc(Cl)cc2)c2c1CCC/C2=C\c1ccc(Cl)cc1 | 1610 | 1.28 | – | – | – | – | –
12 | 2 | 9410 | 0.15 | 3630 | 0.56 | – | – | – | C[C@@H](NC(=O)c1nn(-c2ccc(Cl)cc2Cl)c2c1CCCC/C2=C\c1ccc(Cl)s1)c1ccccn1 | – | – | – | – | – | – | –
13 | 4 | 560 | 0.48 | 380 | 0.16 | – | – | – | C[C@@H](NC(=O)c1nn(-c2ccc(Cl)cc2Cl)c2c1CCCC/C2=C\c1ccc(Cl)cn1)c1ccccn1 | – | – | – | – | – | – | –
14 | 34 | > 10000 | 0.09 | – | – | – | – | – | O=C(NC1CCN(c2ccccn2)CC1)c1nn(-c2ccc(Cl)cc2Cl)c2c1CCC/C2=C\c1ccc(Cl)cc1 | 450 | 0.04 | – | – | – | – | –

Row | SMILES | EC50 [1] [nM] | EC50 [2] [nM] | Kp [5] | concentration at 2 h [6] [nM] | Drug uptake [7] [nmol/g] | concentration at 2 h [9] [nM] | Drug uptake [10] [nmol/g] | Kp at 2 h [11] | concentration at 4 h [3] [nM] | Drug uptake [4] [nmol/g] | AUC [8] [ng·h/mL] | Activity [12] | Activity [13] | Activity [14] | concentration at 2 h ([7]; C57BL/6J, brain without cerebellum, read-out: Drug uptake) [ng/mL]
15 | C[C@@H](NC(=O)c1nn(-c2ccc(Cl)c(Cl)c2)c2c1CCC/C2=C\c1ccc(Cl)s1)c1ccccn1 | 37 | > 10000 | 0.03 | – | – | – | – | – | 3180 | 0.1 | – | – | – | – | –
16 | O=C(NC1(c2ccccn2)CC1)c1nn(-c2ccc(C(F)(F)F)cc2Cl)c2c1CCC/C2=C\c1ccc(Cl)s1 | 11 | > 10000 | 0.14 | – | – | – | – | – | 4630 | 0.64 | – | – | – | – | –
17 | O=C(NC1(c2ccccn2)CC1)c1nn(-c2ccc(C(F)(F)F)cc2Cl)c2c1CCCC/C2=C\c1ccc(Cl)s1 | 8 | > 10000 | 0.24 | – | – | – | – | – | 1540 | 0.36 | – | – | – | – | –
18 | C[C@@H](NC(=O)c1nn(-c2ccc(Cl)c(Cl)c2)c2c1CCCC/C2=C\c1ccc(Cl)cc1)c1ccccn1 | 37 | > 10000 | 0.02 | 2400 | 0.05 | – | – | – | – | – | – | – | – | – | –
19 | C[C@@H](NC(=O)c1nn(-c2ccc(Cl)cc2Cl)c2c1CCC/C2=C\c1ccc(Cl)cc1)c1ccccn1 | 30 | 854 | 0.2 | – | – | – | – | – | 1600 | 0.32 | – | – | – | – | –
20 | C[C@@H](NC(=O)c1nn(-c2ccc(Cl)cc2)c2c1CCC/C2=C\c1ccc(Cl)cn1)c1ccccn1 | 22 | > 10000 | 0.65 | 2930 | 1.91 | – | – | – | – | – | – | – | – | – | –
21 | C[C@@H](NC(=O)c1nn(-c2ccc(C(F)(F)F)cc2Cl)c2c1CCCC/C2=C\c1ccc(Cl)s1)c1ccccn1 | 8 | > 10000 | 0.28 | – | – | – | – | – | 640 | 0.17 | – | – | – | – | –
22 | C[C@@H](NC(=O)c1nn(-c2ccc(Cl)cc2Cl)c2c1CCCC/C2=C\c1ccc(F)cc1)c1ccccc1 | 6 | 5590 | – | 1290 | – | – | – | – | – | – | – | – | – | – | < 5
23 | O=C(NC1(c2ccccn2)CC1)c1nn(-c2ccc(Cl)c(Cl)c2)c2c1CCCC/C2=C\c1ccc(F)cc1 | 13 | 807 | 0.05 | 2410 | 0.11 | – | – | – | – | – | – | – | – | – | –
